Assay results: ChEMBL document CHEMBL5715959, “Inhibition of histone methyltransferase EZH2 in Schistosoma mansoni in vitro by GSK343 reduces egg laying and decreases the expression of genes implicated in DNA replication and noncoding RNA metabolism” (2018)
The source made the active and inactive calls.

Assays:
[1] = test system: Schistosoma mansoni; assay: Antischistosomal activity against Schistosoma mansoni assessed as decreased H3K27me3 level in schistosomula at 20 uM incubated for 48 hrs by Western blotting analysis; format: functional, organism-based
Summary of the method: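 About 10,000 schistosomula were treated 48 h with 20 μM GSK343 or vehicle, then sonicated in Triton X-100 lysis buffer with PMSF and protease inhibitors. Supernatant nuclear extract (BCA-quantified, 10 μg) was run on 15% SDS-PAGE and blotted to nitrocellulose. Blots were probed with mark-specific monoclonal antibodies, then IRDye secondaries; infrared imaging was used and signals were normalized to total H3. t-test.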

[2] = test system: Schistosoma mansoni; assay: Antischistosomal activity against Schistosoma mansoni assessed as lower growth rate at 20 uM incubated for 24 to 48 hrs by scanning electron microscopy analysis; format: functional; conditions: time 24-48 hrs
Summary of the method: (§1)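 Newly transformed schistosomula were held 16 h in M169 with 2% FBS, serotonin, hypoxanthine, hydrocortisone, triiodothyronine and antibiotics at 37°C, 5% CO2, at 2,000 per well. They were then exposed to 20 μM GSK343 or 0.1% DMSO for 24 and 48 h. Fixation was modified Karnovsky (pH 7.4) with 1% osmium post-fix, then ethanol dehydration, critical-point drying, gold coating and SEM. Lengths came from three experiments, each with 20 schistosomula.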

[3] = test system: Schistosoma mansoni; assay: Antischistosomal activity against adult female Schistosoma mansoni assessed as reduction in area dimension of egg at 20 uM incubated for 24 to 48 hrs by scanning electron microscopy analysis relative to control; format: functional; parameters: scale not given: the % may be the effect or the level left; conditions: time 24-48 hrs
Summary of the method: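 Eggs released by couples kept 24 or 48 h with 20 μM GSK343 or 0.1% DMSO in supplemented RPMI were fixed in modified Karnovsky with osmium post-fix. They were dehydrated, critical-point dried, gold-coated and imaged by SEM; total egg area dimension was measured.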

[4] = test system: Schistosoma mansoni; assay: Antischistosomal activity against adult male Schistosoma mansoni assessed as presence of deep chasms between the dorsal tubercles at 20 uM incubated for 48 hrs by scanning electron microscopy analysis; format: functional, organism-based
Summary of the method: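 Adult couples were taken by perfusion into supplemented RPMI, one couple per well, and adapted 2 h at 37°C, 5% CO2. They were exposed to 20 μM GSK343 or 0.1% DMSO for 24 and 48 h. Fixation used modified Karnovsky with osmium post-fix, followed by ethanol dehydration, critical-point drying, gold sputtering and scanning electron microscopy of tegument surfaces.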

[5] = test system: Schistosoma mansoni; assay: Antischistosomal activity against adult Schistosoma mansoni assessed as dead worms at 50 uM incubated for 48 hrs by inverted microscope analysis; format: functional, organism-based
Summary of the method: (§2)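 Paired adult worms were cultured in RPMI/10% FBS with antibiotics at 37°C, 5% CO2, with GSK343 or 0.1% DMSO. They were viewed by inverted microscope at 3, 6, 12, 24 and 48 h. Motility was scored on a 0–3 scale (3 full movement, 1.5 partial or immobile but alive, 0 dead); death meant no movement over more than 2 min. Pairing was recorded. Three experiments, each with 10 pairs; mean ± SD.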

[6] = test system: Schistosoma mansoni; assay: Antischistosomal activity against Schistosoma mansoni assessed as down-regulated DNAse II protein mRNA level in schistosomula at 20 uM incubated for 48 hrs by RT-qPCR analysis; format: functional, organism-based
Summary of the method: (§3)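 Schistosomula (supplemented M169) or adult worms (supplemented RPMI) were treated 48 h with 20 μM GSK343 or 0.1% DMSO at 37°C, 5% CO2. qPCR normalizer genes were chosen from RNA-seq data as those with TPM >1 and a treated/control ratio of 0.9–1.1 that were not differentially expressed. Relative expression was calculated by comparative Ct; significance by t-test.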

[7] = test system: Schistosoma mansoni; assay: Antischistosomal activity against juvenile Schistosoma mansoni assessed as destroyed oral sucker at 20 to 50 uM incubated for 48 hrs by scanning electron microscopy analysis; format: functional, organism-based; conditions: in the assay text read “at 50 uM” for “at 20 to 50 uM”
Summary of the method: (§4)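 Juvenile worms recovered by perfusion, five per well in supplemented RPMI (10% FBS, antibiotics, 37°C, 5% CO2), 2 h adaptation, then exposed 48 h to compound or 0.1% DMSO. Fixed in modified Karnovsky reagent (pH 7.4), washed in cacodylate buffer, post-fixed 1 h in 1% osmium tetroxide, ethanol-dehydrated, critical-point dried, gold-sputtered and imaged by scanning electron microscopy.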

[8] = test system: Schistosoma mansoni; assay: Antischistosomal activity against female Schistosoma mansoni assessed as down-regulated Tyrosinase 1 mRNA level at 20 uM incubated for 48 hrs by RT-qPCR analysis; format: functional, organism-based; summary of the method: as §3
[9] = test system: Schistosoma mansoni; assay: Cytotoxicity against adult Schistosoma mansoni assessed as reduction in ATP quantification at 20 uM incubated for 48 hrs by CellTiter-Glo Luminescent assay relative to control; format: functional; parameters: scale not given: the % may be the effect or the level left
Summary of the method: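 Worm pairs in supplemented RPMI (10% FBS, 37°C, 5% CO2) exposed 48 h to compound or 0.1% DMSO. ATP measured by luminescence in freshly lysed worms and expressed as % of vehicle signal; three replicate experiments, 10 pairs each, mean ± SD.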

[10] = test system: Schistosoma mansoni; assay: Antischistosomal activity against female Schistosoma mansoni assessed as down-regulated ESP mRNA level at 20 uM incubated for 48 hrs by RT-qPCR analysis; format: functional, organism-based; summary of the method: as §3
[11] = test system: Schistosoma mansoni; assay: Antischistosomal activity against juvenile Schistosoma mansoni assessed as damaged dorsal surface ridge at 20 to 50 uM incubated for 48 hrs by scanning electron microscopy analysis; format: functional, organism-based; conditions: dose 20-50 µM; summary of the method: as §4
[12] = test system: Schistosoma mansoni; assay: Antischistosomal activity against adult Schistosoma mansoni assessed as decreased motility at 20 uM incubated for 48 hrs by inverted microscope analysis relative to control; format: functional; parameters: scale not given: the % may be the effect or the level left; summary of the method: as §2
[13] = test system: Schistosoma mansoni; assay: Antischistosomal activity against female Schistosoma mansoni assessed as down-regulated nanos mRNA level at 20 uM incubated for 48 hrs by RT-qPCR analysis; format: functional, organism-based; summary of the method: as §3
[14] = test system: Schistosoma mansoni; assay: Antischistosomal activity against Schistosoma mansoni assessed as death of schistosomula at 10 to 50 uM incubated for 24 to 72 hrs by propidium iodide staining based fluorescence microscope analysis; format: functional, organism-based; conditions: dose 10-50 µM, time 24-72 hrs
Summary of the method: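 Schistosomula were cultured in supplemented M169 with 10–50 μM GSK343 or 0.1% DMSO for 24, 48 and 72 h. A fresh well set was used per time point, with 2 μg/mL propidium iodide (dead) plus 0.5 μg/mL fluorescein diacetate (live) added. Parasites were read immediately by light and fluorescence microscopy; percent viable was computed against total parasites. About 3600 schistosomula per condition over four biological replicates; 70% ethanol served as positive control.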

[15] = test system: Schistosoma mansoni; assay: Antischistosomal activity against female Schistosoma mansoni assessed as down-regulated EEFB1 mRNA level at 20 uM incubated for 48 hrs by RT-qPCR analysis; format: functional, organism-based; summary of the method: as §3
[16] = test system: Schistosoma mansoni; assay: Antischistosomal activity against adult Schistosoma mansoni assessed as decreased H3K27me3 level at 20 uM incubated for 48 hrs by Western blotting analysis; format: functional, organism-based
Summary of the method: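 Fifty adult worm pairs were treated 48 h with 20 μM GSK343 or vehicle in supplemented RPMI/10% FBS, then lysed in Triton buffer. Nuclear pellets were acid-extracted overnight in 0.25 M HCl at 4°C and histones were TCA-concentrated. 10 μg went on 15% SDS-PAGE and nitrocellulose, probed with anti-H3K27me3, K9ac, K27ac or K4me3, then IRDye secondaries; infrared densitometry was normalized to anti-H3. Three biological replicates; t-test.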

[17] = test system: Schistosoma mansoni; assay: Antischistosomal activity against Schistosoma mansoni assessed as down-regulated LDL receptor mRNA level in schistosomula at 20 uM incubated for 48 hrs by RT-qPCR analysis; format: functional, organism-based; summary of the method: as §3
[18] = test system: Schistosoma mansoni; assay: Antischistosomal activity against Schistosoma mansoni assessed as deterioration of tegument with blisters at 20 uM incubated for 24 hrs by scanning electron microscopy analysis; format: functional, organism-based; summary of the method: as §1

CCCc1cc(C)[nH]c(=O)c1CNC(=O)c1cc(-c2ccnc(N3CCN(C)CC3)c2)cc2c1cnn2C(C)C
active: Activity [1] | Activity [4] | Activity [5] | Activity [6] | Activity [7] | Activity [8] | Activity [10] | Activity [11] | Activity [13] | Activity [14] | Activity [15] | Activity [16] | Activity [17] | Activity [18]
30%: Activity [3]
50%: Activity [9]
4: fold change (FC) [2]
~40%: Activity [12]
